Source: ChEMBL document CHEMBL1145132, “N-hydroxy-3-phenyl-2-propenamides as novel inhibitors of human histone deacetylase with in vivo antitumor activity: discovery of (2E)-N-hydroxy-3-[4-[[(2-hydroxyethyl)[2-(1H-indol-3-yl)ethyl]amino]methyl]phenyl]-2-propenamide (NVP-LAQ824)” (J Med Chem, 2003)
Values joined by “and” are separate entries in the source; they are usually repeats but may differ in a detail not shown here. Equal values may be shown once.

Legend:
Mus musculus [1] = assay: Compound was tested for maximum tolerated dose (MTD) that resulted in no deaths when administered intravenously for five days; type: functional
How it was run: (§1)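 Athymic mice, four per group, dosed iv once daily for five consecutive days, up to a maximum of 200 mg/kg/day. Compound given as the lactate salt in 10% DMSO in 5% dextrose/water (final DMSO 10%). MTD taken as the highest dose that caused no deaths.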

HCT-116 = assay: Inhibitory activity against HCT116 human colon cell growth; type: functional, cell-based
Mus musculus [2] = assay: Compound was tested for efficacy in athymic mice bearing HCT116 subcutaneous tumor xenografts at a dose of 75 mg/kg and change in the body weight of the mouse was evaluated; type: functional
NCI-H1299 = assay: Inhibitory activity against H1299 human lung carcinoma cell growth; type: functional, cell-based
Mus musculus [3] = assay: Ratio of the change in tumor volume of treated animals to the change in tumor volume of control animals at a dose of 75 mg/kg; type: functional
How it was run: (§2)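 HCT116 sc xenografts (≈10⁶ cells) in female athymic nude mice, eight per group, treated from ≈100 mm³ tumors with iv lactate salt in 10% DMSO/D5W qd 5×/week for 10 or 15 doses. Tumors measured weekly; % T/C = change in treated tumor volume over change in vehicle-control tumor volume; one-tailed Student's t-test.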

Histone deacetylase = assay: Inhibitory activity against histone deacetylase (HDAC) enzyme obtained from H1299 human lung carcinoma cell lysates
Mus musculus [4] = assay: Ratio of the change in tumor volume of treated animals to the change in tumor volume of control animals at a dose of 50 mg/kg; type: functional; how it was run: as §2
Mus musculus [5] = assay: Ratio of the change in tumor volume of treated animals to the change in tumor volume of control animals at a dose of 25 mg/kg; type: functional; how it was run: as §2
Mus musculus [6] = assay: Ratio of number of deaths of mice to the number of mice tested was determined at a dose of 50 mg/kg; dead/total = 0 / 8; type: functional
How it was run: (§3)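 Female outbred athymic nu/nu mice, eight per group, carrying subcutaneous right-axillary HCT116 (≈10⁶ cells) or A549 (≈10⁷ cells) xenografts, started treatment at ≈100 mm³ tumour volume. Drug given as lactate salt in 10% DMSO/D5W, iv qd 5×/week for 15 doses. Body weights and tumours recorded weekly; deaths counted per group as dead/total.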

Mus musculus [7] = assay: Compound was tested in vivo for efficacy in athymic mice bearing HCT116 subcutaneous tumor xenografts at a dose of 50 mg/kg and change in the body weight of the mouse was evaluated; type: functional; conditions: route intravenous
How it was run: (§4)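 Female outbred athymic nu/nu mice, ≈10⁶ HCT116 cells injected sc in right axillary region under anesthesia; treatment began when tumors ≈100 mm³ (day 13 post-implant), groups of eight balanced on tumor volume. Compound given iv as lactate salt in 10% DMSO/D5W, qd 5×/week for 15 doses. Individual body weights recorded once weekly; % change from start reported.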

Mus musculus [8] = assay: Compound was tested in vivo for maximum tolerated dose (MTD) that resulted in no deaths when administered intravenously for five days; type: functional; how it was run: as §1
Mus musculus [9] = assay: Ratio of the change in tumor volume of treated animals to the change in tumor volume of control animals at a dose of 100 mg/kg; type: functional; how it was run: as §2
Mus musculus [10] = assay: Compound was tested in vivo for efficacy in athymic mice bearing HCT116 subcutaneous tumor xenografts at a dose of 100 mg/kg and change in the body weight of the mouse was evaluated; type: functional; conditions: route intravenous; how it was run: as §4
Mus musculus [11] = assay: Compound was tested in vivo for efficacy in athymic mice bearing HCT116 subcutaneous tumor xenografts at a dose of 10 mg/kg and change in the body weight of the mouse was evaluated; type: functional; conditions: route intravenous; how it was run: as §4
Mus musculus [12] = assay: Compound was tested in vivo for efficacy in athymic mice bearing HCT116 subcutaneous tumor xenografts at a dose of 25 mg/kg and change in the body weight of the mouse was evaluated; type: functional
Mus musculus [13] = assay: Ratio of number of deaths of mice to the number of mice tested was determined at a dose of 100 mg/kg; dead/total = 0 / 8; type: functional; how it was run: as §3
Mus musculus [14] = assay: Ratio of the change in tumor volume of treated animals to the change in tumor volume of control animals at a dose of 10 mg/kg; type: functional; how it was run: as §2
Mus musculus [15] = assay: Ratio of number of deaths of mice to the number of mice tested was determined at a dose of 10 mg/kg; dead/total = 0 / 8; type: functional; how it was run: as §3
Mus musculus [16] = assay: Ratio of the change in tumor volume of treated animals to the change in tumor volume of control animals at a dose of 20 mg/kg; type: functional; how it was run: as §2
Mus musculus [17] = assay: Compound was tested in vivo for efficacy in athymic mice bearing HCT116 subcutaneous tumor xenografts at a dose of 20 mg/kg and change in the body weight of the mouse was evaluated; type: functional; how it was run: as §4
Mus musculus [18] = assay: Compound was tested for efficacy in athymic mice bearing HCT116 subcutaneous tumor xenografts at a dose of 50 mg/kg and change in the body weight of the mouse was evaluated; type: functional; how it was run: as §4
Mus musculus [19] = assay: Compound was tested for efficacy in athymic mice bearing HCT116 subcutaneous tumor xenografts at a dose of 45 mg/kg and change in the body weight of the mouse was evaluated; type: functional
Mus musculus [20] = assay: Ratio of the change in tumor volume of treated animals to the change in tumor volume of control animals at a dose of 45 mg/kg; type: functional; how it was run: as §2

| Compound | IC50 (HCT-116) [nM] | IC50 (NCI-H1299) [nM] | IC50 (Histone deacetylase) [nM] | other results |
| --- | --- | --- | --- | --- |
| Cn1cc(CCNCc2ccc(/C=C/C(=O)NO)cc2)c2ccccc21 | 10 | 170 | 23 | MTD (Mus musculus [1]): 75 mg/kg; Body weight change (Mus musculus [2]): -3.2%; T/C (Mus musculus [3]): 15% |
| O=C(/C=C/c1ccc(CNCCCCc2c[nH]c3ccccc23)cc1)NO | 30 | 480 | 37 | – |
| O=C(/C=C/c1ccc(CN(CCCc2ccccc2)Cc2cccnc2)cc1)NO | 420 | 1700 | 164 | – |
| O=C(/C=C/c1ccc(CNCCc2ccc3c(c2)OCO3)cc1)NO | 50 | 500 | 30 | – |
| O=C(/C=C/c1ccc(CNCCc2cc3ccccc3[nH]2)cc1)NO | 40 | 540 | 46 | – |
| O=C(/C=C/c1ccc(CNCCc2c[nH]c3ccc(F)cc23)cc1)NO | 30 | 310 | 14 | T/C (Mus musculus [4]): 13%; T/C (Mus musculus [5]): 19%; Ratio (Mus musculus [6]): 0; Body weight change (Mus musculus [7]): -1.7%; MTD (Mus musculus [8]): 100 mg/kg; T/C (Mus musculus [9]; 100 mg/kg): 16% and 8%; Body weight change (Mus musculus [10]; 100 mg/kg): 6.7% and 7.5%; Body weight change (Mus musculus [11]): -6.4%; Body weight change (Mus musculus [12]): -6.6%; Ratio (Mus musculus [13]): 0; T/C (Mus musculus [14]): 40%; Ratio (Mus musculus [15]): 0 |
| O=C(/C=C/c1ccc(CNCCc2cn(CC3CC3)c3ccccc23)cc1)NO | 30 | 250 | 84 | T/C (Mus musculus [16]): 81%; Body weight change (Mus musculus [17]): -0.9%; MTD (Mus musculus [8]): 20 mg/kg |
| O=C(/C=C/c1ccc(CN[C@@H](CO)Cc2c[nH]c3ccccc23)cc1)NO | 40 | 750 | 40 | – |
| CC(C)N(CCc1c[nH]c2ccccc12)Cc1ccc(/C=C/C(=O)NO)cc1 | – | 30 | – | T/C (Mus musculus [5]): 29%; MTD (Mus musculus [8]): 25 mg/kg; Body weight change (Mus musculus [12]): -4.1% |
| O=C(/C=C/c1ccc(CN2CCC(c3c[nH]c4ccccc34)CC2)cc1)NO | 110 | 900 | 53 | – |
| O=C(/C=C/c1ccc(CNCCc2c[nH]c3ccc(OCc4ccccc4)cc23)cc1)NO | 40 | 65 | – | T/C (Mus musculus [4]): 45%; MTD (Mus musculus [1]): 50 mg/kg; Body weight change (Mus musculus [18]): -3% |
| O=C(/C=C/c1ccc(CNCCCn2c3ccccc3c3ccccc32)cc1)NO | 160 | 1100 | 79 | – |
| O=C(/C=C/c1ccc(CNCc2c[nH]c3ccccc23)cc1)NO | 160 | 2200 | 59 | – |
| O=C(/C=C/c1ccc(CNCCCc2c[nH]c3ccccc23)cc1)NO | 100 | 1000 | 53 | – |
| O=C(/C=C/c1ccc(NCCCc2c[nH]c3ccccc23)cc1)NO | 480 | 820 | 262 | – |
| O=C(/C=C/c1ccc(CNCCc2c[nH]c3ccccc23)cc1)NO | – | 400 | – | T/C (Mus musculus [4]): 13%; T/C (Mus musculus [5]): 40%; Body weight change (Mus musculus [7]): -7.3%; MTD (Mus musculus [8]): 100 mg/kg; T/C (Mus musculus [9]): 17%; Body weight change (Mus musculus [10]): -9.4%; Body weight change (Mus musculus [11]): -10.2%; Body weight change (Mus musculus [12]): -7%; T/C (Mus musculus [14]): 56% |
| O=C(/C=C/c1ccc(CNCCCc2ccccc2)cc1)NO | 50 | 800 | 150 | Body weight change (Mus musculus [19]): -3.1%; MTD (Mus musculus [1]): 45 mg/kg; T/C (Mus musculus [20]): 86% |
| O=C(/C=C/c1ccc(CN[C@H](CO)Cc2c[nH]c3ccccc23)cc1)NO | 50 | 810 | 27 | – |
